This passage reports inhibition and IC50 results from ChEMBL document CHEMBL4184092, “Chemical constituents from Taraxacum officinale and their α-glucosidase inhibitory activities” (Bioorg Med Chem Lett, 2018).

Calls of active or inactive are those of the source. No cut-off for these calls is given here.

Assay [1] deals with Saccharomyces cerevisiae. As to the kind of experiment: Inhibition of Saccharomyces cerevisiae alpha-glucosidase using p-nitro-phenyl-alpha-D-glucopyranoside as substrate at 200 uM preincubated with enzyme followed by substrate addition measured after 10 mins for every 2.5 to 5 mins relative to control. The procedure, abridged: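 Sample mixed with baker's yeast alpha-glucosidase stock (0.11 U/ml in 50 mM PBS) and preincubated at 36 °C. pNPG stock (1.35 mM) then added, incubated 10 min at 36 °C, and absorbance at 405 nm read every 2.5–5 min. PBS replaced sample as control. % inhibition = [1 − (ΔAbs sample/ΔAbs control)] × 100; triplicates; IC50 from six-concentration dose-inhibition curve.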

Assay [2] in a line: Inhibition of Saccharomyces cerevisiae alpha-glucosidase using p-nitro-phenyl-alpha-D-glucopyranoside as substrate preincubated with enzyme followed by substrate addition measured after 10 mins for every 2.5 to 5 mins.
For assay [3], the system named is Saccharomyces cerevisiae. As to the kind of experiment: Competitive inhibition of Saccharomyces cerevisiae alpha-glucosidase using p-nitro-phenyl-alpha-D-glucopyranoside as substrate preincubated with enzyme followed by substrate addition measured after 10 mins by Lineweaver-Burk plot analysis. The method, boiled down: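 Baker's yeast alpha-glucosidase (stock 0.11 U/ml in 50 mM PBS) with pNPG at various concentrations, 36 °C. Initial velocity taken as the per-minute change in 405 nm absorbance. Inhibition type assigned from Lineweaver-Burk plots at several inhibitor levels plus an uninhibited series.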

The subject of assay [4] is Saccharomyces cerevisiae. As to the kind of experiment: Mixed type inhibition of Saccharomyces cerevisiae alpha-glucosidase using p-nitro-phenyl-alpha-D-glucopyranoside as substrate preincubated with enzyme followed by substrate addition measured after 10 mins by Lineweaver-Burk plot analysis. The procedure, abridged: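 Baker's yeast α-glucosidase (stock 0.11 U/ml in 50 mM PBS) mixed with sample and incubated at 36 °C, then p-nitrophenyl-α-D-glucopyranoside added at various concentrations and incubated at 36 °C for 10 min. Initial velocity was taken as the rate of change of absorbance at 405 nm per min. Inhibition type was assigned from Lineweaver-Burk plots.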

With `CC(=O)/C=C/C1=C(C)[C@@H](O)[C@@H](O[C@@H]2O[C@H](CO)[C@@H](O)[C@H](O)[C@H]2O)CC1(C)C`, the inhibition (usually how much of the control response was suppressed) in the assay on Saccharomyces cerevisiae [1] amounted to 0%.

`C[C@H]1O[C@H](O[C@H]2[C@H](O)[C@@H](O)[C@@H](O[C@H]3[C@H](O)[C@@H](O)C(O)O[C@@H]3CO)O[C@@H]2CO)[C@H](O)[C@@H](O)[C@@H]1N[C@H]1C=C(CO)[C@@H](O)[C@H](O)[C@H]1O` (stereo partly drawn) [ACARBOSE] came in with an inhibition in the assay with Saccharomyces cerevisiae [1] of 51.8%. Further, half-maximal inhibition in assay [2] (IC50) required 180 µM.

For `CC1(C)C[C@H](O)C[C@@]2(C)OC(=O)C=C12`, the inhibition in the assay with Saccharomyces cerevisiae [1] was 8.8%.

Consider `COC(=O)C[C@@H](CO)O[C@@H]1O[C@H](CO)[C@@H](O)[C@H](O)[C@H]1OC(=O)C(=O)c1ccc(O)cc1`, for which the inhibition in the assay with Saccharomyces cerevisiae [1] came to 56.6%. In addition, in assay [2], half-maximal inhibition (IC50) was put at 165 µM.

In the assay with Saccharomyces cerevisiae [1], `C=C1C(=O)O[C@@H]2/C=C(\C)CC/C=C(\C(=O)O[C@@H]3O[C@H](CO)[C@@H](O)[C@H](O)[C@H]3O)CC[C@@H]12` displayed an inhibition of 13.1%.

`Nc1ncnc2c1ncn2[C@@H]1O[C@H](CO)[C@@H](O)[C@H]1O`: in the assay with Saccharomyces cerevisiae [1], the inhibition came out at 10.3%.

In turn, `COc1cc(-c2oc3cc(O)cc(O)c3c(=O)c2O)cc(O)c1OC` yielded an inhibition with Saccharomyces cerevisiae [1] of 57.4%. Besides, the IC50 (as a rule, the point on the concentration scale where inhibition reaches its midpoint) in assay [2] came to 154 µM.

Consider `O=C(Cc1ccc(O)cc1)O[C@H]1[C@@H](O)[C@H](OC(=O)Cc2ccc(O)cc2)[C@H](OC(=O)Cc2ccc(O)cc2)[C@@H](O)[C@@H]1O`, for which, in the assay with Saccharomyces cerevisiae [1], the inhibition is 77.6%. For the same compound, the inhibition result in the assay with Saccharomyces cerevisiae [3] was “Active”. This compound also came in with an IC50 in assay [2] of 61.2 µM.

In the assay with Saccharomyces cerevisiae [1], `COC(=O)C[C@@H](CO)O[C@@H]1O[C@H](CO)[C@@H](O)[C@H](OC(=O)Cc2ccccc2)[C@H]1OC(=O)C(=O)c1ccc(O)cc1` gave an inhibition of 56.6%. Further, the IC50 in assay [2] amounted to 165 µM.

For `O=c1ccc2cc(O[C@@H]3O[C@H](CO)[C@@H](O)[C@H](O)[C@H]3O)c(O)cc2o1`, in the assay on Saccharomyces cerevisiae [1], the inhibition came to 1.8%.

Consider `CC1=CC(=O)CC(C)(C)[C@@]1(O)/C=C/[C@@H](C)O[C@@H]1O[C@H](CO)[C@@H](O)[C@H](O)[C@H]1O`, for which the inhibition in the assay on Saccharomyces cerevisiae [1] was found to be 13.7%.

In turn, `COC(=O)/C=C/c1ccc(O)c(O)c1` showed an inhibition with Saccharomyces cerevisiae [1] of 1.6%.

Regarding `O=C1C[C@@H](O[C@@H]2O[C@H](CO)[C@@H](O)[C@H](OC(=O)Cc3ccc(O)cc3)[C@H]2OC(=O)Cc2ccc(O)cc2)CO1`, the inhibition in the assay with Saccharomyces cerevisiae [1] was determined as 58.3%. In assay [2], this compound had an IC50 of 152 µM.

In the assay on Saccharomyces cerevisiae [1], `COc1cc(-c2cc(=O)c3c(O)cc(O)cc3o2)cc(OC)c1O[C@H](CO)[C@@H](O)c1ccc(O)cc1` gave an inhibition of 8.7%.

In the assay on Saccharomyces cerevisiae [1], `COc1cc(/C=C/CO)cc(OC)c1O[C@@H]1O[C@H](CO)[C@@H](O)[C@H](O)[C@H]1O` registered an inhibition of 1.8%.

The compound `CC(=O)/C=C/[C@]12O[C@@]1(C)C[C@@H](O)CC2(C)C` displayed an inhibition with Saccharomyces cerevisiae [1] of 17.6%.

Regarding `CC1=CC(=O)CC(C)(C)[C@]1(O)/C=C/[C@@H](C)O[C@@H]1O[C@H](CO)[C@@H](O)[C@H](O)[C@H]1O`, the inhibition in the assay on Saccharomyces cerevisiae [1] was found to be 9.4%.

`O=C1C[C@@H](O[C@@H]2O[C@H](CO)[C@@H](O)[C@H](O)[C@H]2OC(=O)Cc2ccc(O)cc2)CO1` came in with an inhibition in the assay on Saccharomyces cerevisiae [1] of 57.6%. In addition, in assay [2], the IC50 is 181 µM.

In turn, `O=C(CO)c1c[nH]c2ccccc12` gave an inhibition with Saccharomyces cerevisiae [1] of 1.6%.

As for `O=C1C[C@@H](O[C@@H]2O[C@H](CO)[C@@H](O)[C@H](OC(=O)Cc3ccccc3)[C@H]2OC(=O)Cc2ccc(O)cc2)CO1`, in the assay with Saccharomyces cerevisiae [1], the inhibition turned out to be 58.9%. Moreover, the inhibition entry in the assay with Saccharomyces cerevisiae [4] was “Active”. Also, the IC50 in assay [2] is 145 µM.

In turn, `O=c1cc(-c2ccc(O)c(O)c2)oc2cc(O)cc(O)c12` [LUTEOLIN] registered an inhibition in the assay with Saccharomyces cerevisiae [1] of 99.6%. Besides, the inhibition entry in the assay on Saccharomyces cerevisiae [4] was “Active”. The IC50 in assay [2] was found to be 39.8 µM.

As for `COc1cc(-c2cc(=O)c3c(O)cc(O)cc3o2)cc(OC)c1O` [TRICIN], the inhibition in the assay on Saccharomyces cerevisiae [1] was 59.1%. For the same compound, half-maximal inhibition in assay [2] (IC50) was put at 162 µM.

`COc1cc(-c2cc(=O)c3c(O)cc(O)cc3o2)cc(OC)c1O[C@@H](CO)[C@@H](O)c1ccc(O)cc1`: the inhibition in the assay on Saccharomyces cerevisiae [1] was 8.3%.

Consider `COC(=O)C[C@@H](CO)O[C@@H]1O[C@H](CO)[C@@H](O)[C@H](OC(=O)Cc2ccccc2)[C@H]1OC(=O)Cc1ccc(O)cc1`, for which the inhibition with Saccharomyces cerevisiae [1] stood at 59.7%. Besides, the IC50 in assay [2] came to 150 µM.

`COc1cc([C@H](OC)[C@@H](CO)Oc2c(OC)cc(-c3cc(=O)c4c(O)cc(O)cc4o3)cc2OC)ccc1O` showed an inhibition with Saccharomyces cerevisiae [1] of 13.2%.

In the assay on Saccharomyces cerevisiae [1], `CC(=O)/C=C/C1=C(C)[C@@H](O)[C@@H](O)CC1(C)C` returned an inhibition of 11.5%.

With `CC1(C)C[C@@H](O)C[C@@]2(C)OC(=O)C=C12`, the inhibition with Saccharomyces cerevisiae [1] came to 6.4%.

Compound `COc1cc(-c2cc(=O)c3c(O)cc(O)cc3o2)ccc1O` displayed an inhibition with Saccharomyces cerevisiae [1] of 56.9%.

In turn, `COc1cc([C@H](OC)[C@H](CO)Oc2c(OC)cc(-c3cc(=O)c4c(O)cc(O)cc4o3)cc2OC)ccc1O` came in with an inhibition in the assay with Saccharomyces cerevisiae [1] of 9.1%.
